Measurements published in ChEMBL document CHEMBL4340526, “Discovery and Mechanistic Study of Tailor-Made Quinoline Derivatives as Topoisomerase 1 Poison with Potent Anticancer Activity” (J Med Chem, 2019).
The source made the active and inactive calls. No cut-off for these calls is given here.

Experiments:
DNA topoisomerase 1 [1] = target: T1, DNA topoisomerase 1 (Homo sapiens, UniProt P11387); assay: Poison activity at recombinant human TOP1 expressed in baculovirus infected Sf9 insect cells assessed as decrease in relaxed supercoiled pBS(SK+) DNA mobility measured after 30 mins by ethidium bromide staining based agarose gel electrophoresis
T1 sequence (P11387 whole entry): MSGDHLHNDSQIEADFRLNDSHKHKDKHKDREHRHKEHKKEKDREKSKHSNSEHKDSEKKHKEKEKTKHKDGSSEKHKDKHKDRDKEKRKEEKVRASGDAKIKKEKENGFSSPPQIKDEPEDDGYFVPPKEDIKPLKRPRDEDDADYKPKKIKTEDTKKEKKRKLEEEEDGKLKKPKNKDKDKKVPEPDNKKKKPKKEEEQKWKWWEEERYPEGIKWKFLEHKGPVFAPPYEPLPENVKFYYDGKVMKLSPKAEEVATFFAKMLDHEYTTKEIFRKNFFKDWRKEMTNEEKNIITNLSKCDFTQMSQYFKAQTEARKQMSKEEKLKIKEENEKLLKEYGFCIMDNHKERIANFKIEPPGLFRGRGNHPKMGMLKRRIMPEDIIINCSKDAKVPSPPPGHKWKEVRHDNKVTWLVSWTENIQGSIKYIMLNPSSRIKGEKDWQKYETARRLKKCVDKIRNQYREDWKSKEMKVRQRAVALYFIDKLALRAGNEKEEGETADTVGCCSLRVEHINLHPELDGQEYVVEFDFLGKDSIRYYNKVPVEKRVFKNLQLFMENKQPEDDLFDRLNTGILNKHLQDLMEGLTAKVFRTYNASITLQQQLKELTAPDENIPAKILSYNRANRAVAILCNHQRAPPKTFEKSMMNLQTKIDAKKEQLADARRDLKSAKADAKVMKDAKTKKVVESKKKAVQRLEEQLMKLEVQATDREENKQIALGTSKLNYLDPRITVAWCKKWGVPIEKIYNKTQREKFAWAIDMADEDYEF
In short: (§1)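 Top1 is recombinant human enzyme purified from baculovirus-infected Sf-9 cells. Supercoiled pBS (SK+) DNA (90 fmol) is incubated with 30 fmol Top1 (3:1 DNA:enzyme molar ratio) in relaxation buffer, with compound added simultaneously, 30 min at 37 °C. Relaxed isomers are resolved on 1% agarose and percent relaxation inhibition is quantified. Triplicate, mean ± SD.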

MEF [2] = assay: Cytotoxicity against TDP1-positive MEF cells assessed as reduction in cell viability measured after 72 hrs by MTT assay; format: functional, cell-based; conditions: Mus musculus
In short: (§2)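 Cell lines are HCT116, HeLa, NIH:OVCAR-3, and primary TDP1+/+ and TDP1−/− mouse embryonic fibroblasts, each exposed to variable compound concentrations. Viability is measured by MTT. Percent inhibition at each concentration is calculated against untreated control, and IC50 is estimated from these values.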

MEF [3] = assay: Cytotoxicity against TDP1-deficient MEF cells assessed as reduction in cell viability measured after 72 hrs by MTT assay; format: functional, cell-based; conditions: Mus musculus; in short: as §2
[4] = Stability of the compound in human plasma assessed as parent compound remaining at […] measured after 2 hrs by LC-MS/MS analysis; format: ADME, cell-free; conditions: read-out: Stability
In short: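 Plasma is thawed, spun at 1400 RCF for 15 min at 4 °C, and supernatant used. Compound (final 1 μM, diluted from acetonitrile/water stock) is incubated in human plasma 2 h at 37 °C with gentle shaking. Aliquots at 0, 15, 30, 60 and 120 min are precipitated with acetonitrile containing internal standard and analyzed by LC–MS/MS. The 0 min reference uses heat-inactivated plasma (56 °C, 45 min). Value is mean % remaining at 2 h.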

DNA [5] = assay: Binding affinity to Escherichia coli pBS(SK+) DNA assessed as TOP1-mediated unwinding effect at 20 to 200 uM measured after 15 mins by EtBr staining based agarose gel electrophoresis method; format: nucleic-acid assay
In short: (§3)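 Relaxed pBS (SK+) substrate made by treating supercoiled plasmid with excess Top1, then proteinase K digestion at 37 °C, phenol/chloroform extraction and ethanol precipitation. Reactions hold 50 fmol relaxed DNA with compound (20, 50, 100, 200 μM) and are incubated 15 min at 37 °C. Read-out is 1% agarose gel stained with 0.5 μg/mL EtBr under UV, scoring net negative supercoiling.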

Calf thymus DNA [6] = assay: Displacement of ethidium bromide from calf thymus DNA at 200 uM by fluorescence assay; format: nucleic-acid assay; conditions: Bos taurus
In short: (§4)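 Ethidium displacement fluorescence at 25 °C in fluorescence buffer containing 1 μM EtBr and 5 nM calf thymus DNA, with compound titrated 0–300 μM. Emission is read at 590 nm with 510 nm excitation and plotted as % EtBr bound.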

HCT-116 = assay: Cytotoxicity against human HCT116 cells assessed as reduction in cell viability measured after 72 hrs by MTT assay; format: functional, cell-based; conditions: HCT-116, 72 h; in short: as §2
[7] = Cytotoxicity against human NIH:OVCAR3 cells assessed as reduction in cell viability measured after 72 hrs by MTT assay; format: functional, cell-based; conditions: OVCAR-3, 72 h; in short: as §2
HEK293 = assay: Cytotoxicity against HEK293 cells assessed as reduction in cell viability measured after 72 hrs by MTT assay; format: cell-based; conditions: Homo sapiens, HEK293, 72 h
In short: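 MTT cell survival assay in HEK293 cells (from the Developmental Therapeutics Program) exposed to a range of compound concentrations. Percent inhibition of viability at each concentration calculated relative to untreated control, and IC50 estimated from these values.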

[8] = target: T2, DNA topoisomerase 1 (Homo sapiens) (UniProt P11387); assay: Poison activity at recombinant human TOP1 expressed in baculovirus infected Sf9 insect cells assessed as decrease in relaxed supercoiled pBS(SK+) DNA mobility at 10 uM measured after 30 mins by ethidium bromide staining based agarose gel electrophoresis relative to control; set-up: scale not given: the % may be the effect or the level left; in short: as §1
T2 sequence (whole entry): T1 sequence (P11387 whole entry)

DNA [9] = assay: Binding affinity to Escherichia coli pBS(SK+) DNA assessed as TOP1-mediated unwinding effect at 50 to 200 uM measured after 15 mins by EtBr staining based agarose gel electrophoresis method; format: nucleic-acid assay; in short: as §3
Calf thymus DNA [10] = assay: Displacement of ethidium bromide from calf thymus DNA at 50 uM by fluorescence assay; format: nucleic-acid assay; conditions: Bos taurus
In short: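 Fluorescence ethidium displacement run at 25 °C with 1 μM EtBr and 5 nM calf thymus DNA in fluorescence buffer. Test compound titrated over 0–300 μM. EtBr emission read at 590 nm with excitation at 510 nm. Result expressed as % EtBr remaining bound.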

[11] = target: T2, DNA topoisomerase 1 (Homo sapiens); assay: Poison activity at recombinant human TOP1 expressed in baculovirus infected Sf9 insect cells assessed as decrease in relaxed supercoiled pBS(SK+) DNA mobility at 100 uM measured after 30 mins by ethidium bromide staining based agarose gel electrophoresis relative to control; set-up: scale not given: the % may be the effect or the level left; in short: as §1
Calf thymus DNA [12] = assay: Displacement of ethidium bromide from calf thymus DNA up to 300 uM by fluorescence assay; format: nucleic-acid assay; conditions: Bos taurus; in short: as §4
DNA topoisomerase 1 [13] = target: T1, DNA topoisomerase 1; assay: Poison activity at TOP1 in human MCF7 cells assessed as decrease in relaxed supercoiled pBS(SK+) DNA mobility measured after 30 mins by ethidium bromide staining based agarose gel electrophoresis; format: cell-based
In short: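 The Top1 source is MCF7 whole-cell extract (endogenous enzyme). Extract is incubated with 0.3 μg supercoiled pBS (SK+) DNA and compound added together, 30 min at 37 °C, in relaxation buffer. Supercoiled and relaxed forms are separated on 1% agarose and percent relaxation inhibition is quantified. Triplicate, mean ± SD.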

Row | Compound | IC50 (DNA topoisomerase 1 [1]) [µM] | also measured
1 | COc1ccc(-c2ccc3ncc(-c4nnco4)c(NCCn4ccnc4)c3c2)cc1 | > 10 | 
2 | COc1ccc(-c2ccc3ncc(-c4nnco4)c(NCCCn4ccnc4)c3c2)cc1 |  | IC50 (MEF [2]): 2.91 µM; IC50 (MEF [3]): 1.02 µM; remaining at 2 h [4]: 93.3%; Activity (DNA [5]): inactive; Activity (Calf thymus DNA [6]): inactive; IC50 (HCT-116): 2.34 µM; IC50 [7]: 2.35 µM; IC50 (HEK293): 8.34 µM
3 | CNc1c(-c2nnco2)cnc2ccc(-c3ccc(OC)cc3)cc12 | > 10 | 
4 | c1ccc(-c2ccc3ncc(-c4nnco4)c(NCCCn4ccnc4)c3c2)cc1 | > 10 | Activity [8]: 40%
5 | COc1cc(NS(C)(=O)=O)ccc1Nc1c2ccccc2nc2ccccc12 |  | Activity (DNA [9]): Active; Activity (Calf thymus DNA [10]): Active
6 | CCOC(=O)c1cnc2ccc(-c3ccc(OC)cc3)cc2c1NCCCn1ccnc1 | > 10 | 
7 | COc1ccc(-c2ccc3ncc(-c4nnco4)c(NCCN4CCOCC4)c3c2)cc1 | > 10 | Activity [11]: 50%
8 | Fc1ccc(-c2ccc3ncc(-c4nnco4)c(NCCCn4ccnc4)c3c2)cc1 | > 10 | 
9 | COc1ccc(-c2ccc3ncc(-c4nnc(N)o4)c(NCCCn4ccnc4)c3c2)cc1 | > 10 | 
10 | CCOC(=O)c1cnc2ccc(-c3ccc(OC)c(OC)c3)cc2c1NCCCn1ccnc1 | > 10 | 
11 | COc1ccc(-c2ccc3ncc(-c4nnco4)c(NCCCn4ccnc4)c3c2)cc1OC | > 10 | 
12 | Cc1ccc(-c2ccc3ncc(-c4nnco4)c(NCCCN4CCOCC4)c3c2)cc1 | > 10 | 
13 | COc1ccccc1-c1ccc2ncc(-c3nnco3)c(NCCCn3ccnc3)c2c1 | > 10 | 
14 | COc1ccc(-c2ccc3ncc(-c4nnc(C)o4)c(NCCN4CCOCC4)c3c2)cc1 | > 10 | 
15 | COc1ccc(-c2ccc3ncc(-c4nnc(C)o4)c(NCCCn4ccnc4)c3c2)cc1 | > 10 | 
16 | N#Cc1ccc(-c2ccc3ncc(-c4nnco4)c(NCCCn4ccnc4)c3c2)cc1 | > 10 | 
17 | CC[C@@]1(O)C(=O)OCc2c1cc1n(c2=O)Cc2cc3ccccc3nc2-1 [CAMPTOTHECIN] |  | remaining at 2 h [4]: 15.7%
18 | Oc1ccc(-c2ccc3ncc(-c4nnco4)c(NCCCn4ccnc4)c3c2)cc1 | > 10 | 
19 | COc1cc([C@@H]2c3cc4c(cc3[C@@H](O[C@@H]3O[C@@H]5CO[C@@H](C)O[C@H]5[C@H](O)[C@H]3O)[C@H]3COC(=O)[C@H]23)OCO4)cc(OC)c1O |  | Activity (DNA [9]): inactive; Activity (Calf thymus DNA [12]): inactive
20 | COc1ccc(-c2ccc3ncc(-c4nnco4)c(NCCCn4ccnc4)c3c2)c(OC)c1 | > 10 | 
21 | COc1ccc(-c2ccc3ncc(-c4nnco4)c(NCCCN4CCOCC4)c3c2)cc1 | 1.79 | remaining at 2 h [4]: 83.4%; IC50 (DNA topoisomerase 1 [13]): 2.51 µM
22 | COc1ccc(-c2ccc3ncc(-c4nnc(C)o4)c(NCCN4CCOCC4)c3c2)cc1OC | > 10 | 
23 | COc1ccc(-c2ccc3ncc(-c4nnco4)c(NCCCN4CCOCC4)c3c2)cc1OC | > 10 | 
24 | COc1ccc(-c2ccc3ncc(-c4nnco4)c(NCCN4CCOCC4)c3c2)cc1OC | > 10 | Activity [11]: 20%
25 | COc1ccc(-c2ccc3ncc(-c4nnco4)c(NCCCn4ccnc4)c3c2)c(C)c1 | > 10 | 
